# Results from different studies.
# Compare with care: the assays were run in different laboratories.
# Target: Casein kinase I isoform gamma-1 (CSNK1G1, Homo sapiens, UniProt Q9HCP0)
SMILES,test,setting,remaining binding
C[C@@H]1CN(c2cc(-c3n[nH]c4ccc(OC5(C)CC5)cc34)ncn2)C[C@H](C)O1,"cell-free assay, competition with immobilised ligand",0.1 µM,100%
CC1CCCN1c1nccc(-c2cnn3ncccc23)n1 (stereo not drawn),binding,1 µM,100%
CNC(=O)[C@@H]1CC[C@@H](n2c(-c3ccc4cnccc4c3)nc3ccc(C(=O)NCc4cccc(C(N)=O)c4)cc32)C1,"binding, competition with immobilised ligand",1 µM,100%
FC(F)(F)Oc1cccc(-c2cnc3ccc(-c4ccncc4)nn23)c1,"cell-free assay, competition with immobilised ligand",5 µM,67%
Nc1ncc2c(n1)-c1c([nH]c3ccc(C#CC4CC4)cc13)CCCC2,"binding, competition with immobilised ligand",1 µM,79%
CCCCN(CCCC)C(=O)CN1C[C@H](c2cc(OC)c3c(c2)OCO3)[C@@H](C(=O)O)[C@@H]1CC(C)(C)CCC,"cell-free assay, competition with immobilised ligand",1 µM,100%
O=C(c1ccc(Nc2ncc(Cl)c(-c3cc4ccccc4s3)n2)cc1)N1CCC(N2CCCC2)CC1,"binding, competition with immobilised ligand",1 µM,80%
CO[C@@H](C)c1c(Nc2ccc([C@H](N(C)C(=O)C3CCS(=O)(=O)CC3)C(F)(F)F)cc2)cnc2cc(Cl)nn12,"cell-free assay, competition with immobilised ligand",1 µM,100%
C[C@H]1CCN(c2nccc(-c3cnn4ncccc34)n2)C1,binding,1 µM,85%
CCC(=O)N[C@H]1CC[C@@H](C(=O)N(C)c2ccc(-c3nc4ccccc4o3)cc2)C1,"cell-free assay, competition with immobilised ligand",1 µM,90%
CN(C)c1nccc(-c2cnc3ncccn23)n1,binding,1 µM,81%
O=C(c1ccc(Nc2nccc(-c3cc4ccccc4s3)n2)cc1)N1CCC(N2CCCC2)CC1,"binding, competition with immobilised ligand",1 µM,88%
Cc1cnn2ncc(-c3ccnc(N(C)C)n3)c2c1,binding,1 µM,73%
NS(=O)(=O)c1cc(NC(=O)Cc2ccccc2)ccc1Oc1cccc(Cl)c1,"cell-free assay, competition with immobilised ligand",1 µM,89%
N[C@@H]1CCN(c2nccc(-c3cnn4ncccc34)n2)C1,binding,1 µM,100%
O=C(Nc1c[nH]nc1C(=O)NC1CCNCC1)c1cc(F)cc(F)c1,"binding, competition with immobilised ligand",1 µM,89%
CN(C)c1nccc(-c2cnn3ncccc23)n1,binding,1 µM,100%
c1cncc(-c2cccc(Nc3nccc(NC4CCCCC4)n3)c2)c1,"binding, competition with immobilised ligand",10 µM,89%
